Reference: ChEMBL document CHEMBL1140411, “Deoxyuridine triphosphate nucleotidohydrolase as a potential antiparasitic drug target” (J Med Chem, 2005)

Assays:
[1] = molecular target: T1, Deoxyuridine 5'-triphosphate nucleotidohydrolase, mitochondrial (Homo sapiens, UniProt P33316); assay: Inhibitory constant against human deoxyuridine 5'-triphosphate nucleotidohydrolase expressed in Escherichia coli BL21 (DE3) cells
T1 sequence (P33316 whole entry): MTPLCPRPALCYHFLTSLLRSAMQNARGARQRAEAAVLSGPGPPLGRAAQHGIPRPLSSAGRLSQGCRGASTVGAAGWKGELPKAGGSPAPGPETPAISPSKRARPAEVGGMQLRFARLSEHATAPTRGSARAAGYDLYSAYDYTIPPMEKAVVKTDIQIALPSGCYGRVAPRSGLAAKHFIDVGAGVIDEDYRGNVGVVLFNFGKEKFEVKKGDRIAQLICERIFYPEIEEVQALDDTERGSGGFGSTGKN
Method in brief: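 Human dUTPase expressed in E. coli BL21(DE3) and purified like the Plasmodium enzyme (phosphocellulose, then gel filtration). dUTP hydrolysis followed continuously by stopped-flow as pH-indicator absorbance (cresol red/bicine, 50:2000 µM, 573 nm). Apparent KM from integrated Michaelis-Menten fits at each inhibitor concentration; Ki from linear KMapp versus [I].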

L6 = assay: In vitro cytotoxicity aganist rat skeletal myoblasts (L-6 cells) after 72 hours; assay type: functional, cell-based; details: L6, 72 h
Method in brief: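 L-6 rat skeletal myoblasts seeded at 4 × 10^4 cells/mL in RPMI 1640 with 10% FBS and 2 mM L-glutamine. After 24 h, medium replaced with a serial drug dilution, then 72 h at 37 °C, 5% CO2. Alamar Blue added for a further 2-4 h. Fluorescence read at ex 536/em 588 nm. Run twice independently, in duplicate.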

[2] = tested on: Trypanosoma brucei rhodesiense; assay: Inhibitory constant against Trypanosoma brucei rhodesiense upon incubation with the compound at 37 degrees C under a 5% CO2 atmosphere for 72 hours; assay type: functional, organism-based
Trypanosoma cruzi = assay: In vitro growth inhibitory activity against Trypanosoma cruzi in rat L-6 cells upon incubation at 37 degrees C in 5% CO2 atmosphere for 4 days; assay type: functional, organism-based; details: L6, 96 h
Method in brief: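 L-6 cells seeded at 2000 cells/well in RPMI 1640 with 10% FBS and 2 mM L-glutamine. After 24 h, 5000 T. cruzi Tulahuen C2C4 LacZ trypomastigotes added with serial drug dilutions, then 4 days at 37 °C, 5% CO2. CPRG/Nonidet substrate added and colour read at 540 nm after 2-4 h. IC50 from sigmoidal curve. Twice independently, in duplicate.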

[3] = molecular target: T2, dUTP pyrophosphatase (Plasmodium falciparum 3D7) (UniProt Q8II92); assay: Selectivity index for Plasmodium falciparum deoxyuridine 5'-triphosphate nucleotidohydrolase defined as (Ki Human)/(Ki Plasmodium falciparum)
T2 sequence (whole entry): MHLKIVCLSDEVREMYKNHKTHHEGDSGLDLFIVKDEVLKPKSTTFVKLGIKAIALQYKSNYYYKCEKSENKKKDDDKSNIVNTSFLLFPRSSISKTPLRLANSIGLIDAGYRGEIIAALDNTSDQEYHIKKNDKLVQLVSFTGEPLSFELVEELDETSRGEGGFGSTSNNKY
Method in brief: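 Ratio of human dUTPase Ki to P. falciparum dUTPase Ki. Both Ki values came from stopped-flow pH-indicator assays following dUTP hydrolysis, with Ki derived from the dependence of apparent KM on inhibitor concentration.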

dUTP pyrophosphatase [4] = molecular target: T3, dUTP pyrophosphatase (Leishmania major, UniProt O15826); assay: Inhibitory constant against Leishmania major deoxyuridine 5'-triphosphate nucleotidohydrolase
T3 sequence (O15826 whole entry): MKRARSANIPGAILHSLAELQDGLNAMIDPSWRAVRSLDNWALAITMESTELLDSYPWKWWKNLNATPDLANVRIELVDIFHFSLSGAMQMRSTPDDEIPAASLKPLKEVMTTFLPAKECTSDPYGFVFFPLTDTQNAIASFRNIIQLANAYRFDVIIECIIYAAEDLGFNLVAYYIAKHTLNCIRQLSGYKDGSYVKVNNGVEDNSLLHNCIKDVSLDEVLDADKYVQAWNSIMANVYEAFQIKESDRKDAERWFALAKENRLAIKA

Plasmodium falciparum = assay: In vitro inhibitory activity against Plasmodium falciparum as [3H]hypoxanthine (50 uL) incorporation at 37C; assay type: functional, organism-based
dUTP pyrophosphatase [5] = molecular target: T4, dUTP pyrophosphatase (Plasmodium falciparum 3D7, UniProt Q8II92); assay: Inhibitory constant against Plasmodium falciparum deoxyuridine 5'-triphosphate nucleotidohydrolase expressed in Escherichia coli BL21 (DE3) cells
T4 sequence (Q8II92 whole entry): T2 sequence (whole entry)
Method in brief: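 Recombinant PfdUTPase expressed in E. coli BL21(DE3) and purified by phosphocellulose and gel filtration to ~96% purity. Continuous stopped-flow assay following proton release with cresol red/bicine (50:2000 µM, 573 nm). Mix: 30 nM enzyme, 50 µM dUTP, 5 mM MgCl2, 2.5 mM DTT, 1.25 mg/mL BSA, 100 mM KCl. KMapp from integrated Michaelis-Menten fits, plotted against [I] to give Ki.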

Leishmania donovani = assay: In vitro growth inhibitory activity against Leishmania donovani amastigotes at 37 degrees C under a 5% CO2 atmosphere for 96 hours; assay type: functional, organism-based
Method in brief: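 Mouse peritoneal macrophages in RPMI 1640 with 10% heat-inactivated FBS, infected after 24 h with L. donovani amastigotes at 3:1 (amastigote:macrophage). Free amastigotes washed out at 4 h. Next day, drug-containing medium added for 96 h at 37 °C, 5% CO2. Slides methanol-fixed and Giemsa-stained. Percentage of infected macrophages scored microscopically versus control; IC50 by linear regression. Twice independently, in duplicate.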

Compound	Ki [1] [µM]	IC50 (L6) [µM]	IC50 [2] [µM]	IC50 (Trypanosoma cruzi) [µM]	SI [3]	Ki (dUTP pyrophosphatase [4]) [µM]	IC50 (Plasmodium falciparum) [µM]	Ki (dUTP pyrophosphatase [5]) [µM]	IC50 (Leishmania donovani) [µM]
CC(C)(C)[Si](OCC1OC(n2ccc(=O)[nH]c2=O)CC1F)(c1ccccc1)c1ccccc1 (stereo unspecified)	808	16	29	32	9.1	> 1000	8.8	89	–
CC(C)(C)[Si](OC[C@H]1O[C@@H](n2ccc(=O)[nH]c2=O)C[C@@H]1O)(c1ccccc1)c1ccccc1	806	23	3	45	192	> 1000	6.6	–	–
O=c1ccn([C@H]2C[C@H](O)[C@@H](COC(c3ccccc3)(c3ccccc3)c3ccccc3)O2)c(=O)[nH]1	18	–	24	306	10	> 1000	–	–	> 64
CC(C)(C)[Si](OCC1C=CC(n2ccc(=O)[nH]c2=O)O1)(c1ccccc1)c1ccccc1 (stereo unspecified)	–	67	55	33	> 833	178	3	–	–
O=C(NCC1OC(n2ccc(=O)[nH]c2=O)CC1O)C12CC3CC(CC(C3)C1)C2 (stereo unspecified)	> 1000	–	> 231	> 231	> 2	> 1000	> 13	426	–
O=c1ccn([C@H]2C[C@H](O)[C@@H](CO[Si](c3ccccc3)(c3ccccc3)c3ccccc3)O2)c(=O)[nH]1	909	–	15	71	325	> 1000	–	–	–
NS(=O)(=O)OCC1C=CC(n2ccc(=O)[nH]c2=O)O1 (stereo unspecified)	> 1000	–	> 311	> 311	> 4	> 1000	163	254	–
O=c1ccn(C2CC(O)C(CNCc3ccccc3)O2)c(=O)[nH]1 (stereo unspecified)	> 1000	–	17	> 83	> 9	> 1000	> 16	111	–
CC(C)(C)[Si](C)(C)O[C@H]1C[C@H](n2ccc(=O)[nH]c2=O)O[C@@H]1COC(=O)NS(N)(=O)=O	> 1000	–	12	> 152	> 4	> 1000	37	244	> 51
O=c1ccn([C@H]2C=C[C@@H](CO)O2)c(=O)[nH]1	> 1000	–	72	170	> 3	> 1000	214	298	–
NS(=O)(=O)NC(=O)OC[C@H]1O[C@@H](n2ccc(=O)[nH]c2=O)C[C@@H]1O	> 1000	–	90	> 194	> 2	314	20	468	> 65
CCCCCCCCCCCCCCCC(=O)OCC1C=CC(n2ccc(=O)[nH]c2=O)O1 (stereo unspecified)	350	–	113	> 201	1.4	> 1000	> 11	256	> 67
CC(C)(C)[Si](C)(C)O[C@H]1C[C@H](n2ccc(=O)[nH]c2=O)O[C@@H]1COS(N)(=O)=O	324	–	104	160	3.7	> 1000	40	88	> 7
O=c1ccn(C2CC(O)C(CNC(c3ccccc3)(c3ccccc3)c3ccccc3)O2)c(=O)[nH]1 (stereo unspecified)	46	44	48	44	230	304	–	0.2	–
O=c1ccn(C2C=CC(COC(c3ccccc3)(c3ccccc3)c3ccccc3)O2)c(=O)[nH]1 (stereo unspecified)	157	–	55	44	83	798	> 11	1.9	> 66
CCOP(=O)(CC(=O)NCC1OC(n2ccc(=O)[nH]c2=O)CC1O)OCC (stereo unspecified)	> 1000	–	41	> 222	> 3	> 1000	78	324	29
CC(C)(C)[Si](C)(C)OCC1C=CC(n2ccc(=O)[nH]c2=O)O1 (stereo unspecified)	56.4	–	73	110	5.6	> 1000	51	10	–
O=c1ccn(C2C=CC(COP(=O)(Oc3ccccc3)Oc3ccccc3)O2)c(=O)[nH]1 (stereo unspecified)	> 1000	–	68	> 204	> 10	> 1000	54	99	–
CC(C)(C)[Si](C)(C)OCC1OC(n2ccc(=O)[nH]c2=O)CC1F (stereo unspecified)	–	–	59	37	> 1.6	> 1000	> 14	628	> 87
